Data reported in ChEMBL document CHEMBL3994631, “Design, synthesis, structure-activity relationship and mechanism of action studies of a series of 4-chloro-1-phthalazinyl hydrazones as a potent agent against Leishmania braziliensis” (Eur J Med Chem, 2017).
Active and inactive are the calls of the source. No cut-off for these calls is given here.

Experiments:
Leishmania braziliensis [1] = experiment: Antileishmanial activity against Leishmania braziliensis MHOM/CO/87/UA301 promastigote forms isolated from infected Balb/c mouse assessed as parasite growth inhibition at 20 uM after 96 hrs by MTT assay relative to control; type: functional; settings: MHOM/CO/87/UA301, 96 h, read-out: GI
Summary of the method: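 Promastigotes in LIT + 10% FBS at 2x10^6/mL exposed to a single 20 μM concentration for 96 h at 29 °C. MTT (1 mg/mL) added for 4 h in darkness, cells lysed with acidic isopropanol, read at 570 nm. Inhibition relative to untreated parasites; means of three independent experiments.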

Leishmania braziliensis [2] = experiment: Antileishmanial activity against Leishmania braziliensis MHOM/CO/87/UA301 promastigote forms isolated from infected Balb/c mouse by neubauer chamber method; type: functional
Summary of the method: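 Promastigotes seeded at 1x10^6/mL in LIT medium at 29 °C with 0.1–10 μM compound. Growth followed daily by Neubauer chamber counting; three independent experiments per concentration. EC50 obtained by nonlinear regression of concentration–response data.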

[3] = Cytotoxicity against mouse BMDM assessed as reduction in cell viability after 48 hrs by MTT assay; type: cell-based; settings: bone marrow-derived macrophages (BMDM), read-out: LC50
Summary of the method: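 Mouse bone-marrow macrophages (BMDM) were differentiated in L-929 conditioned medium and kept at 37 °C, 5% CO2, 90% humidity. Cells at 5×10^4 cells/mL were exposed to compounds at 10 to 100 µM for 48 h. Read-out was MTT reduction as a percentage of control cells. LC50 is the mean of three independent experiments.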

Leishmania braziliensis [4] = experiment: Antileishmanial activity against Leishmania braziliensis MHOM/CO/87/UA301 promastigote forms isolated from infected Balb/c mouse assessed as induction of oxidative stress by measuring reduction in mitochondrial dehydrogenase activity at 20 uM after 30 to 180 mins by MTT assay; type: functional
Summary of the method: (§1)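 10^6 promastigotes in 500 μL per well treated with 20 μM compound at 28 °C, with untreated wells for each time point; sampled between 30 and 180 min. Cells counted, then MTT added (50 μL of 5 mg/mL in PBS) for 4 h. Stopped with acidic isopropanol, read at 570 nm. Pmdh (%) taken relative to untreated parasites as 100%; triplicate.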

Leishmania braziliensis [5] = experiment: Inhibition of DHFR in Leishmania braziliensis MHOM/CO/87/UA301 promastigote forms assessed as growth inhibition at 10 uM after 72 hrs in presence of folinic acid by neubauer chamber method
Leishmania braziliensis [6] = experiment: Inhibition of DHFR in Leishmania braziliensis MHOM/CO/87/UA301 promastigote forms assessed as growth inhibition at 2 uM after 72 hrs in presence of folinic acid by neubauer chamber method
Leishmania braziliensis [7] = experiment: Antileishmanial activity against Leishmania braziliensis MHOM/CO/87/UA301 amastigote forms infected in mouse BMDM after 96 hrs by Giemsa staining based assay; type: functional; settings: MHOM/CO/87/UA301, BMDM
Summary of the method: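 BMDM mixed 1:10 with L. braziliensis promastigotes in DMEM + 10% FBS on glass coverslips, 18 h at 37 °C, 5% CO2. Medium then replaced with medium containing compound and incubated 96 h under the same conditions. Giemsa-stained macrophages counted for % total and % infected macrophages and amastigotes per macrophage; triplicate.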

[8] = Selectivity index, ratio of LC50 for mouse BMDM to EC50 for Leishmania braziliensis MHOM/CO/87/UA301 amastigote forms infected in mouse BMDM
Leishmania braziliensis [9] = experiment: Ratio of EC50 for Leishmania braziliensis MHOM/CO/87/UA301 amastigote forms infected in mouse BMDM to EC50 for Leishmania braziliensis MHOM/CO/87/UA301 promastigote forms; type: functional
Leishmania braziliensis [10] = experiment: Potency index, ratio of miltefosine EC50 to compound EC50 for Leishmania braziliensis MHOM/CO/87/UA301 promastigote forms isolated from infected Balb/c mouse; type: functional
Leishmania braziliensis [11] = experiment: Antileishmanial activity against Leishmania braziliensis MHOM/CO/87/UA301 amastigote forms infected in mouse BMDM assessed as induction of nitrite production after 48 hrs by Griess assay; type: functional
Summary of the method: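 Macrophages infected with L. braziliensis were incubated 48 h with compound at 0.08, 0.80 and 8.0 μM. Controls: untreated infected and uninfected macrophages, three wells each. Nitrite in supernatants measured by Griess reaction against a sodium nitrite standard (detection limit 1.56 μM). Triplicate; expressed as % of untreated infected macrophages.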

Leishmania braziliensis [12] = experiment: Antileishmanial activity against Leishmania braziliensis MHOM/CO/87/UA301 promastigote forms isolated from infected Balb/c mouse assessed as induction of oxidative stress by measuring reduction in mitochondrial dehydrogenase activity at 20 uM by MTT assay; type: functional; settings: TDE = time-dependent effect; summary of the method: as §1
Leishmania braziliensis [13] = experiment: Cytotoxicity against Leishmania braziliensis MHOM/CO/87/UA301 promastigote forms assessed as cell death at 20 uM after 30 mins by MTT assay; settings: 0.5 h; summary of the method: as §1
Leishmania braziliensis [14] = experiment: Inhibition of CuZn-SOD in Leishmania braziliensis MHOM/CO/87/UA301 promastigote forms assessed as reduction in superoxide level at 0.012 to 1.2 uM after 30 mins by spectrophotometric based xanthine oxidase coupled enzyme assay
Summary of the method: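 Promastigotes (4 million in 500 μL) treated at 0.012, 0.12 and 1.2 μM, then pelleted. Sonicated in STE buffer pH 7.8 and centrifuged; protein measured by Bradford. SOD activity read as NBT reduction by superoxide from xanthine/xanthine oxidase (8.4 U) with EDTA, Na2CO3 and albumin. 30 min at 27 °C, CuCl2 added, A595 measured; controls without xanthine oxidase; triplicate.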

Leishmania braziliensis [15] = experiment: Inhibition of DHFR in Leishmania braziliensis MHOM/CO/87/UA301 promastigote forms assessed as growth inhibition at 0.5 uM after 72 hrs in presence of folinic acid by neubauer chamber method

## C/C(=N\Nc1nnc(Cl)c2ccccc12)c1ccc(Cl)cc1Cl
Leishmania braziliensis [1]
  inhibition of growth at 20 µM: 37.5%
Leishmania braziliensis [2]
  EC50: > 20 µM

## Clc1nnc(N/N=C/c2ccco2)c2ccccc12
Leishmania braziliensis [1]
  inhibition of growth at 20 µM: 40.9 to 59.1%
Leishmania braziliensis [2]
  EC50: ≥ 20 µM

## CCCCCCCCCCCCCCCCOP(=O)([O-])OCC[N+](C)(C)C [MILTEFOSINE]
Leishmania braziliensis [1]
  inhibition of growth at 20 µM: 67.8%
Leishmania braziliensis [2]
  EC50: 20 to 25 µM
[3]
  CC50 at 48 h: 125 µM
Leishmania braziliensis [4]
  Activity: inactive
Leishmania braziliensis [5]
  inhibition: inactive

## Clc1ccc(C=NNc2nnc(Cl)c3ccccc23)cc1
Leishmania braziliensis [1]
  inhibition of growth at 20 µM: 16.8%
Leishmania braziliensis [2]
  EC50: > 20 µM

## Oc1ccccc1/C=N\Nc1nnc(Cl)c2ccccc12
Leishmania braziliensis [1]
  inhibition of growth at 20 µM: 33.9 to 64.2%
Leishmania braziliensis [2]
  EC50: > 20 µM

## C/C(=N\Nc1nnc(Cl)c2ccccc12)c1ccc(O)cc1
Leishmania braziliensis [1]
  inhibition of growth at 20 µM: 22.9%
Leishmania braziliensis [2]
  EC50: > 20 µM

## CN(Cc1cnc2nc(N)nc(N)c2n1)c1ccc(C(=O)N[C@@H](CCC(=O)O)C(=O)O)cc1
Leishmania braziliensis [6]
  inhibition: Active

## Clc1nnc(N/N=C/c2ccccc2)c2ccccc12
Leishmania braziliensis [1]
  inhibition of growth at 20 µM: 8.46%
Leishmania braziliensis [2]
  EC50: > 20 µM

## O=[N+]([O-])c1ccc(C=NNc2nnc(Cl)c3ccccc23)o1
Leishmania braziliensis [1]
  inhibition of growth at 20 µM: 13.5 to 86.5%
Leishmania braziliensis [2]
  EC50: 0.12 µM
[3]
  CC50 at 48 h: 14 µM
Leishmania braziliensis [7]
  EC50: 0.59 µM
[8]
  Selectivity Index: 23.7
Leishmania braziliensis [9]
  Ratio EC50: 4.9
Leishmania braziliensis [10]
  Ratio EC50: 208
Leishmania braziliensis [11]
  Activity: Dose-dependent effect
Leishmania braziliensis [12]
  Activity: Tde
Leishmania braziliensis [13]
  Activity: Non-Toxic
Leishmania braziliensis [14]
  inhibition: inactive
Leishmania braziliensis [15]
  inhibition: inactive

## C/C(=N\Nc1nnc(Cl)c2ccccc12)c1cc(Cl)ccc1Cl
Leishmania braziliensis [1]
  inhibition of growth at 20 µM: 20%
Leishmania braziliensis [2]
  EC50: > 20 µM

## O=[N+]([O-])c1ccc(C=NNc2nnc(Cl)c3ccccc23)cc1
Leishmania braziliensis [1]
  inhibition of growth at 20 µM: 41.9 to 58.1%
Leishmania braziliensis [2]
  EC50: < 20 µM

## C/C(=N\Nc1nnc(Cl)c2ccccc12)c1ccc([N+](=O)[O-])cc1
Leishmania braziliensis [1]
  inhibition of growth at 20 µM: 19.1%
Leishmania braziliensis [2]
  EC50: > 20 µM

## O=[N+]([O-])c1cccc(/C=N/Nc2nnc(Cl)c3ccccc23)c1
Leishmania braziliensis [1]
  inhibition of growth at 20 µM: 10.6%
Leishmania braziliensis [2]
  EC50: > 20 µM

## Fc1ccc(/C=N/Nc2nnc(Cl)c3ccccc23)cc1
Leishmania braziliensis [1]
  inhibition of growth at 20 µM: 17.8%
Leishmania braziliensis [2]
  EC50: > 20 µM

## C/C(=N\Nc1nnc(Cl)c2ccccc12)c1ccc(Br)cc1
Leishmania braziliensis [1]
  inhibition of growth at 20 µM: 10.6%
Leishmania braziliensis [2]
  EC50: > 20 µM

## Clc1nnc(N/N=C/c2cccc(Br)c2)c2ccccc12
Leishmania braziliensis [1]
  inhibition of growth at 20 µM: 5.89%
Leishmania braziliensis [2]
  EC50: > 20 µM

## O=[N+]([O-])c1ccc(C=NNc2nnc(Cl)c3ccccc23)s1
Leishmania braziliensis [1]
  inhibition of growth at 20 µM: 11.5 to 88.5%
Leishmania braziliensis [2]
  EC50: 3.2 µM
[3]
  CC50 at 48 h: < 10 µM
Leishmania braziliensis [10]
  Ratio EC50: 8

## C/C(=N\Nc1nnc(Cl)c2ccccc12)c1cccc([N+](=O)[O-])c1
Leishmania braziliensis [1]
  inhibition of growth at 20 µM: 9.46%
Leishmania braziliensis [2]
  EC50: > 20 µM

## Clc1cccc(/C=N/Nc2nnc(Cl)c3ccccc23)c1
Leishmania braziliensis [1]
  inhibition of growth at 20 µM: 7.03%
Leishmania braziliensis [2]
  EC50: > 20 µM

## C/C(=N\Nc1nnc(Cl)c2ccccc12)c1ccccc1
Leishmania braziliensis [1]
  inhibition of growth at 20 µM: 37%
Leishmania braziliensis [2]
  EC50: > 20 µM

## Clc1nnc(NN=Cc2ccc(Br)cc2)c2ccccc12
Leishmania braziliensis [1]
  inhibition of growth at 20 µM: 17.2%
Leishmania braziliensis [2]
  EC50: > 20 µM

## COc1cc([N+](=O)[O-])ccc1/C=N/Nc1nnc(Cl)c2ccccc12
Leishmania braziliensis [1]
  inhibition of growth at 20 µM: 11.9%
Leishmania braziliensis [2]
  EC50: > 20 µM
